Measured values reported in ChEMBL document CHEMBL1144767, “Characterization of chemical libraries for luciferase inhibitory activity” (J Med Chem, 2008).
Activity calls are given as the source filed them. The calls are words filed in the database; no cut-off is given here.

How the values were obtained:
[1] = molecular target: T1, Luciferin 4-monooxygenase (Photinus pyralis, UniProt P08659); test: Inhibition of Photinus pyralis luciferase by PK-Light assay
[2] = molecular target: T1, Luciferin 4-monooxygenase; test: Inhibition of Photinus pyralis luciferase
[3] = molecular target: T1, Luciferin 4-monooxygenase; test: Inhibition of Photinus pyralis luciferase by Easy lite assay
Method in brief: (§1)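 Detection by 2 µL of EasyLite or Kinase-Glo reagent (Kinase-Glo containing P. pennsylvanica luciferase). 1536-well luminescence. 16 two-fold concentrations, duplicate wells, repeated on two or three days.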

[4] = molecular target: T2, Luciferin 4-monooxygenase (Photuris pensylvanica, UniProt Q27757); test: Inhibition of luciferase Photuris pennsylvanica by Promega Kinase-Glo assay; method in brief: as §1
T2 sequence (Q27757 whole entry): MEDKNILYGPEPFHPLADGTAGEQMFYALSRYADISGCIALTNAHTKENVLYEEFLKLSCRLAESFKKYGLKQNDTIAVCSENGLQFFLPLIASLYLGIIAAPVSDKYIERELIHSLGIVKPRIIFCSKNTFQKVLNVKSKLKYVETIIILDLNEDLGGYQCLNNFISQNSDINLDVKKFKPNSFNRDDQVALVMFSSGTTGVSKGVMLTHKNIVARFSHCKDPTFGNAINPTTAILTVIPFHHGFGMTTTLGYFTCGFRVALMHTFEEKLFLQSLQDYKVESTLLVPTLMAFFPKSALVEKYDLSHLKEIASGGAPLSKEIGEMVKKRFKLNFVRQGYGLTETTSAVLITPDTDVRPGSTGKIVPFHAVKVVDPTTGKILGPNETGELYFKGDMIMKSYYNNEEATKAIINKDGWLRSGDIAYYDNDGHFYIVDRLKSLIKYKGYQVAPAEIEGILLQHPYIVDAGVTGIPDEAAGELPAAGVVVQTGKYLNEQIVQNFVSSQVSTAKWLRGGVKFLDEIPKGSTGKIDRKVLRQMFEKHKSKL

[5] = molecular target: T1, Luciferin 4-monooxygenase; test: Inhibition of Photinus pyralis luciferase by Steady-Glo reporter gene assay
Method in brief: (§2)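 5 nM purified P. pyralis luciferase in SteadyGlo or BrightGlo reporter-gene reagent; no extra ATP or D-luciferin added. 1536-well luminescence. Curves from 16 two-fold concentrations in duplicate, repeated on two or three separate days.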

[6] = molecular target: T1, Luciferin 4-monooxygenase; test: Inhibition of Photinus pyralis luciferase by BrightGlo reporter gene assay; method in brief: as §2
[7] = Inhibition of Renilla reniformis luciferase
[8] = molecular target: Luciferin 4-monooxygenase (Photinus pyralis) (UniProt P08659); test: Inhibition of […] luciferase at 20 uM assessed as quenching of luminescence; parameters: scale not given: the % may be the effect or the level left
Sequence of Luciferin 4-monooxygenase (Photinus pyralis) (P08659 whole entry): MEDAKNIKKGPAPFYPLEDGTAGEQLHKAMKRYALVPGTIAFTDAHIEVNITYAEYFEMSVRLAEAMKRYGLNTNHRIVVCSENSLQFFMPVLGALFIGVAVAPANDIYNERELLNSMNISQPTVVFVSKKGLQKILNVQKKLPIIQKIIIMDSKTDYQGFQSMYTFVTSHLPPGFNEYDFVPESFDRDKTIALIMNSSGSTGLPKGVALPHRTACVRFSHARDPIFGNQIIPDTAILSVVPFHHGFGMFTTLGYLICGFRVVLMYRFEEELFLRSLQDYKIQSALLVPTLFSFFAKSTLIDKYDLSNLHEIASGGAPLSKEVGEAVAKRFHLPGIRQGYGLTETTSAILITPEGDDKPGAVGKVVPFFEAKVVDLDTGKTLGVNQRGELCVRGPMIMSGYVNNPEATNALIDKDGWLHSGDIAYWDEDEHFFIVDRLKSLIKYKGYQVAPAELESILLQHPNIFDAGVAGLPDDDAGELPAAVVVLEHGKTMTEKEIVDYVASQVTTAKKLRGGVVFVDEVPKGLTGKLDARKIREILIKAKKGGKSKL
Method in brief: (§3)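 Light attenuation in two-chamber quartz cuvette at room temperature. One half holds the reaction, the other holds compound in the same buffer. Firefly reaction: 100 µM ATP and D-luciferin, 100 nM enzyme, 5 nm slit. Renilla reaction: 50 µM coelenterazine, 100 nM enzyme, 10 nm slit. Emission scanned 400–700 nm in 2 nm steps, 0.1 s integration. Compounds 2-fold diluted from 100 µM.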

Renilla reniformis = test: Inhibition of Renilla reniformis luciferase at 20 uM assessed as quenching of luminescence; parameters: scale not given: the % may be the effect or the level left; method in brief: as §3
[9] = molecular target: Luciferin 4-monooxygenase (Photinus pyralis) (UniProt P08659); test: Inhibition of […] luciferase at 100 uM; method in brief: as §3

T1 sequence (P08659 whole entry): as above

IC50 [1] [µM] | IC50 [2] [µM] | IC50 [3] [µM] | IC50 [4] [µM] | IC50 [5] [µM] | IC50 [6] [µM] | IC50 [7] [µM] | Activity [8] [%] | Activity (Renilla reniformis) [%] | Activity [9] | SMILES
6.9 | 1.7 | 7.6 | 20 | 22 | 17 | 10 | 50 | 50 |  | Cc1cc(-c2ccc(/N=N/c3ccc4c(S(=O)(=O)O)cc(S(=O)(=O)O)c(N)c4c3O)c(C)c2)ccc1/N=N/c1ccc2c(S(=O)(=O)O)cc(S(=O)(=O)O)c(N)c2c1O [EVANS BLUE]
1.7 | 4.5 | 1.26 | 1.8 | 1.6 | 2 | 36 |  |  | inactive | Cc1ccc(O)c(/N=N/c2ccccc2)n1
